Source: PubChem BioAssay
The list is not random: actives were taken first. Their share in the collection is about 2%.
HIF act: HIF pathway transcriptional activation | 300,000 compounds, 0.32% hits | U2OS HRE-luciferase reporter, luminescence; normalized: DMSO 0%, desferrioxamine 100% | activation, % at 7.5 µM (by protocol);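 active = mean activation of at least 10% of the iron chelator positive control signal, with at least half of replicates also reaching 10%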
NR2E3 ag-1: agonists of human NR2E3 nuclear receptor; Q9Y5X4; CHO-S Gal4-NCOR/VP16-NR2E3 two-hybrid, luciferase; inhibition of corepressor binding, % at 3.98 µM; 360,000 compounds, 0.35% hits;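 active = inhibition above the mean of all tested compounds plus 3 SD, cut at about 70% in these data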;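 also: 0% = DMSO with NR2E3 transfected cells and 100% = cells lacking NR2E3 construct; higher means lower luciferase signal from less NR2E3 corepressor binding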
Target sequence (Q9Y5X4 whole entry, looked up, the tested form may be a part): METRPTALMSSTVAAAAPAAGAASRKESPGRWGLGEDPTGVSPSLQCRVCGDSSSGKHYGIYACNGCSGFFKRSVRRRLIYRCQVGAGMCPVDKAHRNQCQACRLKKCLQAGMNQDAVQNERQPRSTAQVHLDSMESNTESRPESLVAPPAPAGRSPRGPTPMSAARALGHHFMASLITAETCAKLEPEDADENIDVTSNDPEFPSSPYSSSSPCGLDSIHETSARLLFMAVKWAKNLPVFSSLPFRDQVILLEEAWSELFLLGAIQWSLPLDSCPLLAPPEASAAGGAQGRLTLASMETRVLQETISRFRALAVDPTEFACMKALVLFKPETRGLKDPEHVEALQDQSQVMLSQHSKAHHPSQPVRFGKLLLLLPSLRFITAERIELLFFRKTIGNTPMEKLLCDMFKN
EBV LMP1 NFkB: reduces LMP1-driven NF-kappaB luciferase signal; LMP1-induced NF-kappaB luciferase reporter cells, luminescence; inhibition, % at 12.5 µM; 350,000 compounds, 0.69% hits; AID 504558; in the data active = inhibition above about 41%;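 also: 0% = neutral control wells and 100% = reference inhibitor control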
NR2E3 ag-2: agonists of human nuclear receptor NR2E3; Q9Y5X4; GST-NR2E3/biotin-RetCOR TR-FRET, 1536-well; inhibition of corepressor binding, % at 4.78 µM; 320,000 compounds, 0.12% hits; AID 2300;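 active = percent inhibition above the cutoff of mean plus 3 SD of all tested compounds, set per screening campaign, cut at about 20% in these data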;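 also: 0% = DMSO wells and 100% = biotin wells as full block of FRET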
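system = GST-tagged NR2E3 plus biotinylated RetCOR corepressor | input = 1.35 nM GST-NR2E3 | also added = 7 nM biotin-RetCOR | schedule = 5 h incubation at 4 °C | measured by = TR-FRET with europium anti-GST and streptavidin-D2, 340 nm excitation | read-out = percent loss of FRET ratio relative to control wells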
TROY NFkB inh: blocks TROY-dependent signaling in reporter cells; Q293 LMP1-TROYcd NF-kB luciferase reporter, 4 h; inhibition, % at 10 µM; 360,000 compounds, 0.98% hits; AID 1347056;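 active = compounds whose plate-normalised and pattern-corrected inhibition of the luciferase reporter signal at the single screening dose is 50% or more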
Numbers without * were called inactive; nt = no result shown.

SMILES | HIF act | NR2E3 ag-1 | EBV LMP1 NFkB | NR2E3 ag-2 | TROY NFkB inh
Cc1cc(C)cc(S(=O)(=O)Cc2noc(C(=O)NCc3ccccc3)c2C(=O)NCc2ccccc2)c1 | nt | -11 | -11 | nt | -6
CCOC(=O)C1(C)CCCN1C(=O)c1sccc1C (stereo not drawn) | nt | -17 | nt | nt | -16
CC(CCc1ccco1)NC(=O)c1cccc2c1C(=O)N(C1CCCCC1)C2 (stereo not drawn) | 0 | 0 | -2 | 4 | 17
COCC(=O)N1CCC(Oc2ccc(C(=O)N3CCSCC3)cc2)CC1 | 1 | -19 | 0 | 0 | -14
CC(=O)c1c(C)[nH]c(C(=O)Nc2nc(-c3ccc(Cl)cc3)cs2)c1C | 2 | 4 | 23 | -2 | 58*
Cc1ccc(S(=O)(=O)/N=C(/Nc2cccc(O)c2)c2ccccc2)cc1 | 0 | 6 | -2 | 0 | 5
C=CCOC(=O)C1=C(C)N(C)C(=O)NC1c1cc2c(cc1Br)OCO2 (stereo not drawn) | 0 | -22 | -18 | 4 | 82*
COc1ccc(CNC(=O)COC(=O)[C@@H]2CCCN2C(=O)c2cccs2)cc1 | nt | 4 | 45* | nt | 1
O=C(O)c1cccc(N2CCCC2=O)c1 | 47* | -23 | -3 | 1 | -16
N/C(=N\OC(=O)c1ccc(Br)o1)c1ccccn1 | -3 | -176 | 31 | 1 | 51*
CN1C(=O)C(C)(C)c2cc(S(=O)(=O)NCC3CCC(C(=O)NCc4ccc(F)cc4)CC3)ccc21 (stereo not drawn) | -1 | -36 | 3 | -1 | -8
Cc1cccc(NC(=O)CSCc2cc(=O)n3ccsc3n2)c1C | 0 | -5 | 1 | 0 | -16
CC1=C(C#N)C(=O)N(C2CCS(=O)(=O)C2)C(=O)/C1=C\c1ccco1 (stereo not drawn) | 0 | nt | nt | 27* | nt
C/C(=N\NC(=O)c1cc(-c2cccs2)nc2ccccc12)c1ccccn1 | 2 | -27 | 72* | -1 | -12
COc1ccc(CNc2ccc3c(c2)nc(C)n3C)cc1 | 3 | -8 | -14 | 0 | 60*
CCN1CCN(c2cc(C)nc(-c3ccccc3O)n2)CC1 | 0 | -3 | 5 | 2 | 10
CCNC(=O)C1(C)CCCN1Cc1ccccc1Cl (stereo not drawn) | nt | -8 | nt | nt | -10
COc1cc(/C=C2\SC(=S)N(N3CCOCC3)C2=O)ccc1O | 0 | 23 | -5 | -3 | 54*
COCCNC(=O)C1(C)CCCN(C(=O)COc2ccccc2)C1 (stereo not drawn) | nt | 0 | nt | nt | 0
CCSc1nc2nccnc2c(=O)[nH]1 | nt | 4 | -4 | nt | -11
COC(=O)/C=C1\N/C(=N/c2nc(C)c3cc(OC)ccc3n2)NC1=O | 2 | -15 | -18 | 2 | 18
NC(=O)CC(NC(=O)c1ccccc1)c1ccc(N2CCCCCCC2)c([N+](=O)[O-])c1 (stereo not drawn) | 1 | 22 | 35 | 2 | -4
O=C(CN1CCN(S(=O)(=O)c2cc(C(F)(F)F)ccc2Cl)CC1)N1CCc2ccccc2C1 | nt | 4 | -2 | 1 | 19
c1ccc2nc(-c3nc4ccccc4o3)ccc2c1 | -3 | -85 | 5 | 3 | 58*
COc1ccccc1OCc1nc(C#N)c(NCCCn2ccnc2)o1 | -1 | -13 | 1 | -3 | -1
SMILES | HIF act | NR2E3 ag-1 | EBV LMP1 NFkB | NR2E3 ag-2 | TROY NFkB inh
CSc1nc2cc3c(cc2n1C(=O)c1ccc(C)cc1)OCCO3 | 1 | -21 | 44* | -3 | -14
CCOc1ccc(C(=O)CCc2nc3ccccc3s2)cc1 | 2 | -8 | -13 | 1 | 54*
COc1ccc(Nc2oc(COc3ccccc3OC)nc2C#N)cc1 | -3 | 8 | 56* | 5 | 1
CC(C)c1onc(C(=O)Nc2sc3c(c2C#N)CCC3)c1[N+](=O)[O-] | 191* | -9 | 1 | 1 | 8
COc1cccc(OCCSc2nnc3sc4ccccc4n23)c1 | 0 | -30 | -4 | -2 | -35
COc1ccc(OC)c(NC(=O)COc2coc(CN3CCc4ccccc43)cc2=O)c1 | -1 | -15 | 50* | 0 | 9
O=C(NN=C1CCCC1)c1ccn[nH]1 | 2 | -107 | -9 | 1 | -2
COc1ccc(/C(N)=N/OC(=O)N2CCOCC2)cc1 | 0 | -1 | 90* | -1 | -18
O=C1CC(c2ccccc2Cl)CC(O)=C1C=NCCCO (stereo not drawn) | -1 | 13 | 0 | 3 | -9
COc1ccc2c(c1)oc(=O)c1ccccc12 | 1 | -32 | -16 | 0 | -87
O=C(Nc1nc(-c2ccccc2)cs1)c1ccc2c(=O)n3c(nc2c1)CCCCC3 | 0 | -30 | 32 | 4 | 71*
Cc1[nH]n(-c2ccccc2)c(=O)c1/C=N/Nc1nncc(-c2ccccc2)n1 | 0 | -58 | 69* | -2 | 10
Cc1ccc(CNc2ccc(N3CCOCC3)cc2)s1 | 2 | -9 | -27 | 0 | 50*
Cc1ccc(/C(N)=N/OC(=O)c2ccc(C)cc2Cl)cc1 | 0 | 1 | 10 | 0 | 75*
COc1cc(C(C)=O)ccc1OCC(=O)Nc1ccc(S(=O)(=O)N2CCCCC2)cc1 | nt | -14 | 0 | nt | 9
CC(=O)N1CCCC(c2cc(C(=O)Nc3ccccc3)no2)C1 (stereo not drawn) | nt | 39 | nt | nt | 80*
COc1cc(NC(=O)COC(=O)c2cc(S(=O)(=O)N3CCCCC3)ccc2Cl)c(C)cc1[N+](=O)[O-] | 0 | -2 | 7 | -1 | -8
CCOC(=O)c1cnc(-n2nc(C)cc2C)nc1NCc1ccc2c(c1)OCO2 | 0 | 82* | 10 | 2 | -5
CN(C(=O)Nc1ccc(F)cc1)[C@H]1C[C@H]2c3[nH]c4ccccc4c3CCN2C(=O)[C@H]1CO | nt | -6 | -1 | nt | 15
CC1=C(C(=O)N(C)C)CC(CC(=O)NCc2cccc3ccccc23)C(=O)N1Cc1ccccc1 (stereo not drawn) | nt | 5 | 2 | nt | 14
O=c1cc(-c2ccc(O)cc2)oc2c1ccc1ccccc12 | nt | 12 | -2 | -2 | 63*
Cc1ccc(-c2nn(-c3ccccc3)cc2/C=C/C(=O)OCC(=O)NC2CC2)o1 | -1 | 5 | 8 | 0 | 56*
COc1ccccc1-c1cc(C(F)(F)F)nc(S(C)(=O)=O)n1 | 16* | 8 | -5 | 0 | 53*
CC(C)NC(=O)c1ccc(-c2cccc(C(F)(F)F)c2)o1 | 0 | -30 | -12 | 3 | -69
CS(=O)(=O)c1ccc2nc(NC(=O)C3CC3)sc2c1 | 15* | -25 | nt | -2 | -16
